From ChEMBL document CHEMBL3616420, “Nitrogenated honokiol derivatives allosterically modulate GABAA receptors and act as strong partial agonists” (Bioorg Med Chem, 2015) come the findings set out here.

Format in all cases: cell-based
For assay [1], the target named is T1, GABA-A receptor; alpha-1/beta-2/gamma-2 (Homo sapiens) (UniProt P14867+P47870+P18507). Kind of assay: Partial agonist activity at GABAAalpha1beta2gamma2s receptor (unknown origin) expressed in Xenopus laevis oocytes assessed as induction of chloride current by two-microelectrode voltage-clamp method relative to GABA. The procedure, abridged: (§1)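 Stage V–VI Xenopus laevis oocytes, defolliculated with 2 mg/mL collagenase, were injected with subunit cRNAs (approx. 300–3000 pg/nL/subunit) and stored at +18 °C in modified ND96 (pH 7.4). Chloride currents were recorded by two-microelectrode voltage clamp at +21 °C, holding potential −70 mV. Washout was 1.5 min at low compound concentrations and 30 min at high ones. Curves were fitted to a Hill equation. Values are mean ± SE from at least 3 oocytes and 2 batches.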

Assay [2] deals with T1, GABA-A receptor; alpha-1/beta-2/gamma-2 (Homo sapiens). Kind of assay: Allosteric modulation of GABAAalpha1beta2gamma2s receptor (unknown origin) expressed in Xenopus laevis oocytes assessed as potentiation of GABA-induced chloride current by two-microelectrode voltage-clamp method relative to GABA. The essentials: as §1
The target in assay [3] is T2, GABA-A receptor; alpha-1/beta-2/gamma-2 (Homo sapiens, UniProt P14867+P18507+P47870).
T2 sequence (P14867 whole entry): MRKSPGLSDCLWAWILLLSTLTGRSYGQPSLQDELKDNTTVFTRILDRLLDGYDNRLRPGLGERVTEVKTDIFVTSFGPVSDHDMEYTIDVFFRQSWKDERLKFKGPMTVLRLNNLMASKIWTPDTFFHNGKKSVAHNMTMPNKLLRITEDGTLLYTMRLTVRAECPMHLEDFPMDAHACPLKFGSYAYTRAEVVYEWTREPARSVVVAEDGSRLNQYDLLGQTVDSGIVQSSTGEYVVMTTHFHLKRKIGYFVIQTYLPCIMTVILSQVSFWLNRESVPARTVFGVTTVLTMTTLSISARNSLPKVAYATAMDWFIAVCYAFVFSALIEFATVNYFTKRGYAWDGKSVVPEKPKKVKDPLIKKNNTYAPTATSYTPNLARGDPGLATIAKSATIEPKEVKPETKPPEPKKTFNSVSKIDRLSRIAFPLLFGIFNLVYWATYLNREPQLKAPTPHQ
T2 sequence (P47870 whole entry): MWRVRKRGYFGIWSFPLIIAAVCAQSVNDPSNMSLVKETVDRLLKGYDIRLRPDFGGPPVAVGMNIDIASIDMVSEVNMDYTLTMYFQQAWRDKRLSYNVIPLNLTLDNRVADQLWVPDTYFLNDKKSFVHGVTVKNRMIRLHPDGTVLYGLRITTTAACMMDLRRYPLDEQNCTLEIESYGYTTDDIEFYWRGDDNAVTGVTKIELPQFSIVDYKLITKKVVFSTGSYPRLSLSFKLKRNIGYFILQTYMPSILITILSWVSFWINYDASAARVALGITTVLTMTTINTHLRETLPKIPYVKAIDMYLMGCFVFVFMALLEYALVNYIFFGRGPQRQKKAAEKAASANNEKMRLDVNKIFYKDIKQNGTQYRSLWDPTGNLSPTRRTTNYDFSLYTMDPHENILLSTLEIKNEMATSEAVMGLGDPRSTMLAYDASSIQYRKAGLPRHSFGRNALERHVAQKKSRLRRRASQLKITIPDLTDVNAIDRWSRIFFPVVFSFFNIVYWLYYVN
T2 sequence (P18507 whole entry): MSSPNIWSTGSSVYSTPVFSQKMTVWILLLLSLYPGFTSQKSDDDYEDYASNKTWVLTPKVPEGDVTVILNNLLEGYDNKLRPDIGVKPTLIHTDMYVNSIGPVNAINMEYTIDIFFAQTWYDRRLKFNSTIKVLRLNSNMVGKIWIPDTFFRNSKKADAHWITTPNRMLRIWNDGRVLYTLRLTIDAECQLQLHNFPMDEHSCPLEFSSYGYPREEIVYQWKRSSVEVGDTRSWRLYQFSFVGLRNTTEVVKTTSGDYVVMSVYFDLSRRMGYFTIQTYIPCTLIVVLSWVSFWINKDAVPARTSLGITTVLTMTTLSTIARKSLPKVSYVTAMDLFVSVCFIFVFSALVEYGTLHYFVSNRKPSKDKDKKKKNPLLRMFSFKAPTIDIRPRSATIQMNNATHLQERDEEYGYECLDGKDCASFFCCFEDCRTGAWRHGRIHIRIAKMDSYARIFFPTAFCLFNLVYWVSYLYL
Kind of assay: Allosteric modulation of GABAAalpha1beta2gamma2s receptor (unknown origin) expressed in Xenopus laevis oocytes assessed as potentiation of GABA-induced chloride current by two-microelectrode voltage-clamp method. The essentials: as §1

In assay [4] the target is T1, GABA-A receptor; alpha-1/beta-2/gamma-2 (Homo sapiens). Kind of assay: Allosteric modulation of GABAAalpha1beta2gamma2s receptor (unknown origin) expressed in Xenopus laevis oocytes assessed as potentiation of GABA-induced chloride current at 100 uM by two-microelectrode voltage-clamp method. The essentials:
(§2)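 Stage V–VI Xenopus oocytes were injected with 10–50 nL of DEPC-treated water carrying each GABAA subunit cRNA at about 300–3000 pg/nL/subunit. Oocytes were kept at +18 °C in modified ND96 (pH 7.4). Chloride currents were recorded by two-microelectrode voltage clamp at +21 °C, holding at −70 mV. Washout was lengthened at high drug concentrations. Values are mean SE from ≥3 oocytes and ≥2 batches.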

Assay [5] deals with T2, GABA-A receptor; alpha-1/beta-2/gamma-2. Kind of assay: Partial agonist activity at GABAAalpha1beta2gamma2s receptor (unknown origin) expressed in Xenopus laevis oocytes assessed as induction of chloride current by two-microelectrode voltage-clamp method.
The target in assay [6] is T1, GABA-A receptor; alpha-1/beta-2/gamma-2 (Homo sapiens). Kind of assay: Partial agonist activity at GABAAalpha1beta2gamma2s receptor (unknown origin) expressed in Xenopus laevis oocytes assessed as potentiation of GABA-induced chloride current at 100 uM by two-microelectrode voltage-clamp method. The procedure, abridged:
as §2

Activity calls are given as the source filed them. The rule behind the calls is not given here.

Turning to `CCCc1ccc(OC)c(-c2cc(CCC)c(O)c(NC(C)=O)c2)c1`, the result in assay [1] was inactive. The Emax (as a rule, the maximal effect, on the per cent scale that the assay sets) in assay [2] worked out at 42.5%. For the same compound, in assay [3], the half-maximal effective concentration (EC50) (in general, the concentration at which the effect is half-maximal) came to 24.6 µM.

Consider `CCCc1cc(N)c(O)c(-c2ccc(OCC)c(CCC)c2)c1`, for which the values for the Emax in assay [1] and in assay [2] were 29% and 93.7%, respectively. For the same compound, the outcome in assay [4] and in assay [6] was Active. Besides, the EC50 in assay [5] is 33.2 µM; in assay [3] it was 14.4 µM.

In the case of `C=CCc1ccc(O)c(-c2ccc(O)c(CC=C)c2)c1` [HONOKIOL], in assay [1], the Emax was 78%. Further, the EC50 in assay [5] was 76.2 µM.

With `C=CCc1ccc(OC)c(-c2cc(N)c(O)c(CC=C)c2)c1`, the maximum response (Emax) in assay [1] came out at 59%; in assay [2], 72%. The result in assay [4] and in assay [6] was Active. Also, the EC50 in assay [5] came to 144 µM; in assay [3], 47.6 µM.

As for `C=CCc1ccc(OCC)c(-c2cc(N)c(O)c(CC=C)c2)c1`, the outcome in assay [1] was inactive. In assay [2], the Emax was 91%. Further, the EC50 in assay [3] is 21.5 µM.

On to `CCCc1ccc(OCC)c(-c2cc(N)c(O)c(CCC)c2)c1`, for which, in assay [1], the result was inactive. In assay [2], the Emax amounted to 118%. Besides, the concentration for a half-maximal effect (EC50) in assay [3] stood at 20.4 µM.

With `CCCc1cc(NC(C)=O)c(O)c(-c2ccc(OCC)c(CCC)c2)c1`, the Emax in assay [1] turned out to be 32%; in assay [2] it was 123%. For the same compound, the outcome in assay [4] and in assay [6] was Active. The results for the EC50 in assay [5] and in assay [3] were 6.9 µM and 1.8 µM, respectively.

As to `CCCc1ccc(OC)c(-c2cc(N)c(O)c(CCC)c2)c1`, the maximal effect (Emax) amounted to 52% in assay [1] and 108% in assay [2]. The outcome in assay [4] and in assay [6] was Active. Besides, the concentration for a half-maximal effect (EC50) in assay [5] was found to be 62.2 µM; in assay [3], 15.8 µM.

`C=CCc1cc(NC(C)=O)c(O)c(-c2ccc(OC)c(CC=C)c2)c1`: the Emax is 63% in assay [1] and 142% in assay [2]. The concentration for a half-maximal effect (EC50) in assay [5] was 68.1 µM; in assay [3] it was 5.3 µM.
